Data set [1] in a line: Tmax in Sprague-Dawley rat at 20 mg/kg, po. Type of data set: ADME, organism-based. The note with it: in vivo.
Data set [2] concerns the target Histone-lysine N-methyltransferase ASH1L (Homo sapiens) (UniProt Q9NR48). In words: Binding affinity to human His6-tagged ASH1L (E2433 to E2564 residues) expressed in Escherichia coli BL21(DE3) cells at 200 uM incubated for 30 mins by SYPRO orange staining based fluorescence thermal shift assay. An outline of the steps: (§1)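 His6-tagged bromodomain constructs expressed in E. coli BL21(DE3) (grown at 25 °C to OD600 ~1.0, induced with 0.1 mM IPTG at 16 °C for 16 h). Purified by Ni affinity then gel filtration. Final 10 μM protein and 200 μM compound in 10 mM HEPES pH 7.5, 150 mM NaCl, DMSO ≤1%. SYPRO Orange 1:1000, 30 min on ice. Melt 30–75 °C at 0.3 °C/min. Triplicates. Tm from Boltzmann fit; ΔTm = Tm with minus without compound.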

The nature of data set [3]: AUC (0 to infinity) in Sprague-Dawley rat at 20 mg/kg, po. Type of data set: ADME, organism-based. More on the design: dose 20 mg/kg, route oral, time infinity. Conditions: in vivo.
Data set [4] has as its target Histone acetyltransferase p300 (Homo sapiens) (UniProt Q09472). Put plainly: Binding affinity to human His6-tagged EP300 (A1040 to G1161 residues) expressed in Escherichia coli BL21(DE3) cells at 200 uM incubated for 30 mins by SYPRO orange staining based fluorescence thermal shift assay. Summed up: as §1
Data set [5] concerns the target T1, Bromodomain-containing protein 9 (Homo sapiens) (UniProt Q9H8M2).
T1 sequence (whole entry): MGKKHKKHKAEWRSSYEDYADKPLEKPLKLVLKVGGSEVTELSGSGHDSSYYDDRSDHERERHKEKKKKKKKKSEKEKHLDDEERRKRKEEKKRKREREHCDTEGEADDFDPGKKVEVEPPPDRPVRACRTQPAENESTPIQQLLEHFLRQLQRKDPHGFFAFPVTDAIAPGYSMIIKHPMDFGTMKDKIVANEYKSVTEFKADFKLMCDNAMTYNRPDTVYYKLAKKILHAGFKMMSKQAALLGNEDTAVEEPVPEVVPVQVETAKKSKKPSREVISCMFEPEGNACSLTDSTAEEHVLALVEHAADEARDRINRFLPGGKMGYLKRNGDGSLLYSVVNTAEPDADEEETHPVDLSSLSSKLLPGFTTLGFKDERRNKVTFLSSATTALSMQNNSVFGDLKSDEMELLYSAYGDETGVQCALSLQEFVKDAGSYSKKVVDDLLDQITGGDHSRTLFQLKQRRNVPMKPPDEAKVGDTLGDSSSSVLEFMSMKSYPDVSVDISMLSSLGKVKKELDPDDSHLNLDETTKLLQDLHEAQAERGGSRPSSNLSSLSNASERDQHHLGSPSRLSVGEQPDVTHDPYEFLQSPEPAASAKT
Put plainly: Binding affinity to human His6-tagged BRD9 (L14 to Q134 residues) expressed in Escherichia coli BL21(DE3) cells at 200 uM incubated for 30 mins by SYPRO orange staining based fluorescence thermal shift assay. Summed up:
as §1

Data set [6] is described as follows: AUC (0 to t) in Sprague-Dawley rat at 20 mg/kg, po. It counts as ADME, organism-based. Conditions: in vivo.
Data set [7] in a line: Oral bioavailability in Sprague-Dawley rat at 20 mg/kg, after 0.083 to 24 hrs. Type of data set: ADME, organism-based. Conditions: in vivo.
For data set [8], the target named is CREB-binding protein (Homo sapiens) (UniProt Q92793). In words: Binding affinity to human His6-tagged CREBBP (R1081 to G1197 residues) expressed in Escherichia coli BL21(DE3) cells at 200 uM incubated for 30 mins by SYPRO orange staining based fluorescence thermal shift assay. Summed up: as §1
Data set [9] in a line: Tmax in Sprague-Dawley rat at 5 mg/kg, iv. Type of data set: ADME, organism-based. The note with it: in vivo.
Data set [10] has as its target Bromodomain-containing protein 2 (Homo sapiens) (UniProt P25440). In words: Binding affinity to human His6-tagged BRD2 bromodomain 1 (K77 to N194 residues) expressed in Escherichia coli BL21(DE3) cells at 200 uM incubated for 30 mins by SYPRO orange staining based fluorescence thermal shift assay. Summed up: as §1
Data set [11] in a line: Metabolic stability in rat liver microsomes assessed as parent compound remaining at 1 uM incubated for 40 mins by HPLC-MS/MS analysis in presence of NADPH. It counts as ADME. Conditions: read-out: Stability.
The test system of data set [12] is Rattus norvegicus. In words: Apparent volume of distribution during terminal phase in Sprague-Dawley rat at 5 mg/kg, iv. Type of data set: ADME, organism-based. Conditions: in vivo.
In the next data set the test system is HT-29. In words: Antiproliferative activity against human HT-29 cells after 72 hrs by CCK8 assay. The note with it: Homo sapiens, HT-29, 72 h; read-out: IC50. It counts as functional, cell-based.
Data set [13] in a line: Half life in Sprague-Dawley rat at 20 mg/kg, po. Type of data set: ADME, organism-based. The note with it: in vivo.
A short description of data set [14]: Cmax in Sprague-Dawley rat at 20 mg/kg, po after 0.083 to 24 hrs. The note with it: in vivo. Also noted: dose 20 mg/kg, route oral. It counts as ADME, organism-based.
Data set [15] is described as follows: AUC (0 to t) in Sprague-Dawley rat at 30 mg/kg, po. Type of data set: ADME, organism-based. The note with it: in vivo.
A short description of data set [16]: Half life in Sprague-Dawley rat at 30 mg/kg, po. It counts as ADME, organism-based. Conditions: in vivo.
The nature of data set [17]: Oral bioavailability in Sprague-Dawley rat at 30 mg/kg, after 0.083 to 24 hrs. Conditions: in vivo. It counts as ADME, organism-based.
Data set [18] can be described thus: Tmax in Sprague-Dawley rat at 30 mg/kg, po. Type of data set: ADME, organism-based. The note with it: in vivo.
Data set [19] in a line: Cmax in Sprague-Dawley rat at 30 mg/kg, po after 0.083 to 24 hrs. It counts as ADME, organism-based. Also noted: dose 30 mg/kg, route oral. Conditions: in vivo.
The test system of data set [20] is Rattus norvegicus. Put plainly: Apparent clearance during terminal phase in Sprague-Dawley rat at 5 mg/kg, iv. Type of data set: ADME, organism-based. The note with it: in vivo.
A short description of data set [21]: Efflux ratio of apparent permeability from basolateral to apical side over apical to basolateral side in human Caco2 cells at 10 uM incubated for 1 hr by HPLC-MS/MS analysis. Type of data set: ADME, cell-based. Conditions: Caco-2. For orientation: Caco-2 monolayers are a common model of the intestinal barrier.
Data set [22] can be described thus: AUC (0 to infinity) in Sprague-Dawley rat at 30 mg/kg, po. The note with it: in vivo. Also noted: dose 30 mg/kg, route oral, time infinity. It counts as ADME, organism-based.

Sequence of Bromodomain-containing protein 2 (Homo sapiens) (P25440 whole entry, looked up, the tested form may be a part): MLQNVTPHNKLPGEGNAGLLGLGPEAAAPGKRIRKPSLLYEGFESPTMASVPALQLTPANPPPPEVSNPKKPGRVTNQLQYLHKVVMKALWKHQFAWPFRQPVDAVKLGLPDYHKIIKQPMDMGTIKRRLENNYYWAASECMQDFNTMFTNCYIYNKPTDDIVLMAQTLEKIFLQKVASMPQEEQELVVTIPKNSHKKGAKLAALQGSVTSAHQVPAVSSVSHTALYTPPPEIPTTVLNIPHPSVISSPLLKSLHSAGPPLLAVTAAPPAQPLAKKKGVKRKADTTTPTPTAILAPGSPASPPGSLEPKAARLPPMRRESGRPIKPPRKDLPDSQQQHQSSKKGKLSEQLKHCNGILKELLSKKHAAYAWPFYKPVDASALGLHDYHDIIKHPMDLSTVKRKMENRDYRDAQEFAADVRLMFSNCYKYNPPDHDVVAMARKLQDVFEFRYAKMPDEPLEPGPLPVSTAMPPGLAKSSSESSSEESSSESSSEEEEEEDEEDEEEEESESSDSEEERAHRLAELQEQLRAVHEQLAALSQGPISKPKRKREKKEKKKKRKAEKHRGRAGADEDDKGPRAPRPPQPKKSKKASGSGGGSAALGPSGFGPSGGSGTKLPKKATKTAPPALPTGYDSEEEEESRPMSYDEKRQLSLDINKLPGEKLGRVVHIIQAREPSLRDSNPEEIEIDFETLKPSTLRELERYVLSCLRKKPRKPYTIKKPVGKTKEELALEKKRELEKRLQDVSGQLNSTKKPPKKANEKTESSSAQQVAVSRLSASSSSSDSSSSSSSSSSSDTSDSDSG
Sequence of Histone acetyltransferase p300 (Homo sapiens) (Q09472 whole entry, the tested form may be a part): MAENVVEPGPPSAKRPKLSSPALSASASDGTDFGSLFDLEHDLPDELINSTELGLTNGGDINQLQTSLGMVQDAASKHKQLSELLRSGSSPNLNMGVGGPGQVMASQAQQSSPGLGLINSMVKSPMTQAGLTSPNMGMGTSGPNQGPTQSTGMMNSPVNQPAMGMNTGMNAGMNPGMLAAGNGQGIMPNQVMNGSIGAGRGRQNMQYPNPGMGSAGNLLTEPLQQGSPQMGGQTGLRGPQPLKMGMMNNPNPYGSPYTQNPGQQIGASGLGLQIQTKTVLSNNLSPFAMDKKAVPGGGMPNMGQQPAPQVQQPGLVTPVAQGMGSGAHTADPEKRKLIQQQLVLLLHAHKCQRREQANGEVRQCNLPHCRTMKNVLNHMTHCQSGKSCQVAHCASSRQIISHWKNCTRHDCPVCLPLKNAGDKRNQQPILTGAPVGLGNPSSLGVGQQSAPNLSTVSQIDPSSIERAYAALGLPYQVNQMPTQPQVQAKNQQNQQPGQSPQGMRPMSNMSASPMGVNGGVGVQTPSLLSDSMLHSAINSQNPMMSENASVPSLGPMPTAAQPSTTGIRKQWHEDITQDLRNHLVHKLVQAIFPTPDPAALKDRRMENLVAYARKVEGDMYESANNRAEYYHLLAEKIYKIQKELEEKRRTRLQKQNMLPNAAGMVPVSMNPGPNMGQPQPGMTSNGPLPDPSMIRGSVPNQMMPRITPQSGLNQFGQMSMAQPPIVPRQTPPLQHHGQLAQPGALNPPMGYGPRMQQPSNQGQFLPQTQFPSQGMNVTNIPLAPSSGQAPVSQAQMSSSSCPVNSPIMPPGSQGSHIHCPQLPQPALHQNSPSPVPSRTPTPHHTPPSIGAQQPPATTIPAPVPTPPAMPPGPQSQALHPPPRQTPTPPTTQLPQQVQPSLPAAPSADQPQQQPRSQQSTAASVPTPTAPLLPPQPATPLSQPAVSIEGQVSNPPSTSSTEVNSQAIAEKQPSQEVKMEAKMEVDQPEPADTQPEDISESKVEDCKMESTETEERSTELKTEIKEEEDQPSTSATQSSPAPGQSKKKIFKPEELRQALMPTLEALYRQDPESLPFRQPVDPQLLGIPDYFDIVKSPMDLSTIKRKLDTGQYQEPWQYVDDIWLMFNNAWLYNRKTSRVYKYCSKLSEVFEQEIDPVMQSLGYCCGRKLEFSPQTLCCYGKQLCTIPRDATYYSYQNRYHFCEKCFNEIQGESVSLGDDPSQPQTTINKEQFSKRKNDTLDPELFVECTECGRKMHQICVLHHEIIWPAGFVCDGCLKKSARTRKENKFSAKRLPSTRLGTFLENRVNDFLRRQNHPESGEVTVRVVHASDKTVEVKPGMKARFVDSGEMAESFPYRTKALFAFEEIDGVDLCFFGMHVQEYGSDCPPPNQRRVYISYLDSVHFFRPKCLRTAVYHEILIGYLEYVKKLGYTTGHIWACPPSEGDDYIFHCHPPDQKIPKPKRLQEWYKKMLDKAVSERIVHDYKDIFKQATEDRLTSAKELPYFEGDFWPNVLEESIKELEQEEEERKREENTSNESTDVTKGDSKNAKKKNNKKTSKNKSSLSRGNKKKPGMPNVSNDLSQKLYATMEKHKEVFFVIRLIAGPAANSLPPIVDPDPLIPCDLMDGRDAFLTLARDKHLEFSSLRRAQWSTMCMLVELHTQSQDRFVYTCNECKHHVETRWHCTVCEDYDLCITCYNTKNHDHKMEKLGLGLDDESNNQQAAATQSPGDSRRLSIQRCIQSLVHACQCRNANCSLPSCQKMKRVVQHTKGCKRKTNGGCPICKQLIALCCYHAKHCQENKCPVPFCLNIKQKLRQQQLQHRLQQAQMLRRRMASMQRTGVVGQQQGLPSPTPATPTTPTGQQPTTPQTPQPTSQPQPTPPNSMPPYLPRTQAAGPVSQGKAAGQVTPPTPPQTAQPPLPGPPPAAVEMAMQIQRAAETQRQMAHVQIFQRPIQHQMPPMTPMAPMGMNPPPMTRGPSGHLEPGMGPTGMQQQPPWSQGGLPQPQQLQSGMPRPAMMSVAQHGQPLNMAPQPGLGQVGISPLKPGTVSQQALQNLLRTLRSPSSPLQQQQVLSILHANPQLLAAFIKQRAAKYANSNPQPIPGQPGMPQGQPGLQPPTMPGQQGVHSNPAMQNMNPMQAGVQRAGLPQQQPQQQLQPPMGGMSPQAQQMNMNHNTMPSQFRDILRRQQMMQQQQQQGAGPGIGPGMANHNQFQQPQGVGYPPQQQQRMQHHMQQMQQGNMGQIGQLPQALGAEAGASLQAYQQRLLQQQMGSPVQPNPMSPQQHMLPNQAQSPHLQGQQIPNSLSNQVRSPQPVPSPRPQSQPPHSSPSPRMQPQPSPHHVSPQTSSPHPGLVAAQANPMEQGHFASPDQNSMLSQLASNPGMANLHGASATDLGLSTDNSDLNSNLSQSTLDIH

As for `CCN1C(=O)c2cccc3c(NS(=O)(=O)c4cc(Br)ccc4OC)ccc1c23`, the results for the Tmax in data set [1] and in [9] were 25.2 min and 1.98 min, respectively. In addition, the shift in melting temperature (ΔTm) in [2] was -1.1 °C; in [4], 3.5 °C; in data set [5] it was 2.3 °C; in data set [8], 3.5 °C; in data set [10] it was 5.6 °C. Moreover, the AUC(0-inf) in [3] came to 2.21 µg·h/mL. In data set [6], this molecule displayed an AUC(0-t) of 2.2 µg·h/mL. Further, the bioavailability in data set [7] stood at 76.8%. The remaining at 40 min, 1 µM in data set [11] stood at 57.2%. Also, in the data set on Rattus norvegicus [12], the Vz/F was found to be 10.1 L/kg. For the same molecule, the IC50 with HT-29 was determined as 12.9 µM. Besides, the half-life in data set [13] is 237 min. This molecule also gave a Cmax in data set [14] of 0.516 µg/mL.

For `CCN1C(=O)c2cccc3c(S(=O)(=O)NC4CCCCC4)ccc1c23`, the ΔTm was 0.8 °C in [2]; 2.4 °C in data set [4]; -0.2 °C in data set [5]; 1.8 °C in data set [8]; 5.9 °C in data set [10]. The molecule further gave an area under the curve AUC(0-t) in data set [15] of 0.0803 µg·h/mL. This molecule also had a half-life in data set [16] of 104 min. This molecule also showed a bioavailability in data set [17] of 1.7%. The results for the Tmax in data set [18] and in data set [9] were 25.2 min and 1.98 min, respectively. Also, the Cmax in data set [19] was determined as 0.0373 µg/mL. Besides, in the data set with Rattus norvegicus [20], the CLz/F was determined as 6.12 L/h/kg. Further, the efflux ratio at 1 h, 10 µM in data set [21] stood at 1.3. Further, the remaining at 40 min, 1 µM in data set [11] was determined as 4.5%. Also, in the data set on Rattus norvegicus [12], the Vz/F came out at 9.98 L/kg. In [22], this molecule came in with an AUC(0-inf) of 0.0856 µg·h/mL. Besides, the IC50 in the data set on HT-29 was determined as 8.5 µM.

One may read the Tmax as the time at which the peak concentration occurs. By ΔTm is commonly meant the shift of the melting midpoint relative to a reference. As usually defined, the AUC(0-inf) is the area under the concentration-time curve extrapolated to infinity. What is called AUC(0-t) is the area under the concentration-time curve up to a stated or last time point. Lower therefore signals less exposure. Broadly, the bioavailability is dose-corrected exposure relative to a reference, in per cent. Read a low bioavailability as little systemic uptake. The term IC50 denotes the concentration that gives 50% inhibition. For orientation: half-life means how long it takes for the measured level to halve. Broadly, the Cmax is the highest concentration seen after dosing. For orientation: efflux ratio means the permeability from basolateral to apical divided by that in the opposite direction, in the common usage.

Source of the values: ChEMBL document CHEMBL3779865, “Discovery of Benzo[cd]indol-2(1H)-ones as Potent and Specific BET Bromodomain Inhibitors: Structure-Based Virtual Screening, Optimization, and Biological Evaluation” (J Med Chem, 2016).
